In ChEMBL document CHEMBL1139331, “Molecular modelling studies, synthesis and biological activity of a series of novel bisnaphthalimides and their development as new DNA topoisomerase II inhibitors” (Bioorg Med Chem, 2009):
The source made the active and inactive calls. The calls are words filed in the database; no cut-off is given here.

Key:
[1] = target: DNA topoisomerase 2-alpha (Homo sapiens) (UniProt P11388); experiment: Inhibition of human recombinant topoisomerase 2alpha-mediated pBR322 DNA cleavage after 30 mins
HT-29 [2] = experiment: Cytotoxicity against human HT-29 cells after 72 hrs by MTT assay; assay type: functional, cell-based; details: HT-29, 72 h
In short: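 HT-29 cells, grown in DMEM with 2 mM L-glutamine, 10% heat-inactivated FBS and 1% penicillin/streptomycin at 37 °C, seeded at 1 × 10⁵ cells/ml and exposed 72 h to a range of compound concentrations in DMSO. Cells were then given MTT 3 h, formazan dissolved in SDS/formamide lysis buffer pH 4.7, and absorbance read at 620 nm. Values are % of untreated control; IC50 is from ≥3 experiments.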

HT-29 [3] = experiment: Induction of apoptosis in human HT-29 cells assessed as hypodiploid DNA content at 0.5 uM after 48 hrs using propidium iodide staining by flow cytometry; assay type: functional, cell-based
In short: (§1)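 Cultured HT-29 cells were plated at 5 × 10⁵ per 6-cm dish the day before treatment, then exposed 48 h to 0.1–5 μM. Cells were washed in PBS and taken up in 0.1% sodium citrate, 0.1% Triton X-100 and 50 μg/ml PI for 30 min at 4 °C in the dark. Nuclei were run by flow cytometry with debris gated out by forward scatter, and % hypodiploid nuclei counted. Three experiments in triplicate.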

HT-29 [4] = experiment: Blockade of cell cycle progression in human HT-29 cells; assay type: functional, cell-based
HT-29 [5] = experiment: Induction of apoptosis in human HT-29 cells after 48 hrs assessed as hypodiploid DNA content using propidium iodide staining by flow cytometry; assay type: functional, cell-based; in short: as §1
HT-29 [6] = experiment: Induction of apoptosis in human HT-29 cells after 48 hrs using propidium iodide staining by flow cytometry in presence of Z-VAD-FMK; assay type: functional, cell-based
In short: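 HT-29 cells were pretreated with the general caspase inhibitor Z-VAD-FMK at 50 μM for 30 min before compound was added, then incubated 48 h. Nuclei were stained with PI in 0.1% citrate/0.1% Triton X-100 for 30 min at 4 °C in the dark. Hypodiploid % was scored by flow cytometry. Three experiments in triplicate; Bonferroni test.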

[7] = target: DNA topoisomerase 2-alpha (Homo sapiens) (UniProt P11388); experiment: Inhibition of human recombinant topoisomerase 2alpha-mediated pBR322 DNA cleavage at 10 uM after 30 mins
HT-29 [8] = experiment: Induction of apoptosis in human HT-29 cells assessed as hypodiploid DNA content at 0.1 uM after 48 hrs using propidium iodide staining by flow cytometry; assay type: functional; in short: as §1

Chain of DNA topoisomerase 2-alpha (Homo sapiens) (P11388 whole entry): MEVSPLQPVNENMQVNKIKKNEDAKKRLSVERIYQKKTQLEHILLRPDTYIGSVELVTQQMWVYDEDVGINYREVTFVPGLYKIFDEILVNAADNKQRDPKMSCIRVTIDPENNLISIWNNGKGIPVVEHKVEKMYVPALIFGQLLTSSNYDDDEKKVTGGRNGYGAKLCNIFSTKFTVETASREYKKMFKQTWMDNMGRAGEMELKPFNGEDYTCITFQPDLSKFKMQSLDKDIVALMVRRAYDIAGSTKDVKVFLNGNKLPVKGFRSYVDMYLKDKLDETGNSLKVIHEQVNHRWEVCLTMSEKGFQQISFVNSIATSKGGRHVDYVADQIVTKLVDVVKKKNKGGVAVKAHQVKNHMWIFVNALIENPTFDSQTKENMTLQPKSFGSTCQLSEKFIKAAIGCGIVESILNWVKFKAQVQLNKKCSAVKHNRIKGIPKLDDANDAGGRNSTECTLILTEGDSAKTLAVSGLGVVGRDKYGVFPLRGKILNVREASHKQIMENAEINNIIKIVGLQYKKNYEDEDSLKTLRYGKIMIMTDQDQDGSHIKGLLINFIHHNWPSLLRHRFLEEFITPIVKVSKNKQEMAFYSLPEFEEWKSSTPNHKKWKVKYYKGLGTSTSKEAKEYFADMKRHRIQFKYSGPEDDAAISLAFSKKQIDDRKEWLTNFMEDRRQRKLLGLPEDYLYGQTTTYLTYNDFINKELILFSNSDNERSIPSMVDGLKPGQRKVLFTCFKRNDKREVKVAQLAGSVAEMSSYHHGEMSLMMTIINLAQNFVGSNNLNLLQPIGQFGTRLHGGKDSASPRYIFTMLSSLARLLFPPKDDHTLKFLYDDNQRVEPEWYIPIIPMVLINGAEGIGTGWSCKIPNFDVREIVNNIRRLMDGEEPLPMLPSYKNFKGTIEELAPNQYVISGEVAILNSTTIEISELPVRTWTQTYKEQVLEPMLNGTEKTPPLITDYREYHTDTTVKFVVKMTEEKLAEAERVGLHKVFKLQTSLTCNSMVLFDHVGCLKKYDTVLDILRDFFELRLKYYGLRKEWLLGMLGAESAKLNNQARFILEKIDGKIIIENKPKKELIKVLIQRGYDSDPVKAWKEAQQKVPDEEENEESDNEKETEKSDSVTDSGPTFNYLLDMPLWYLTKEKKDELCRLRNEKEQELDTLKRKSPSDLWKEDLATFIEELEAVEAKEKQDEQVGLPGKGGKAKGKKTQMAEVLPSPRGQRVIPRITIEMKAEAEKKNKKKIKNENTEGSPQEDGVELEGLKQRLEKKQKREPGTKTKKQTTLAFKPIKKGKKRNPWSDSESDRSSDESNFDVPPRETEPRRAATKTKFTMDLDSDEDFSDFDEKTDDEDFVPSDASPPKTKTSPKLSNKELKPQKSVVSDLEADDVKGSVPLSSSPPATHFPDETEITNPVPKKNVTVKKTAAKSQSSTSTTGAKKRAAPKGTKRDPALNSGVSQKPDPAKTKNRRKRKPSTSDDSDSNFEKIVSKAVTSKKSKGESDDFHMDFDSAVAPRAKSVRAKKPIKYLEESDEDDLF

Compound	Activity [1]	IC50 (HT-29 [2]) [nM]	Activity (HT-29 [4])	further results
O=C1c2cccc3cc([N+](=O)[O-])cc(c23)C(=O)N1CCCNC1CC1NCCCN1C(=O)c2cccc3cc([N+](=O)[O-])cc(c23)C1=O (stereo not given)	inactive	3300	inactive	Activity (HT-29 [3]): Active; Activity (HT-29 [5]): Dose-dependent effect; Activity (HT-29 [6]): inactive
O=C1c2cccc3cc([N+](=O)[O-])cc(c23)C(=O)N1CCN1CC2CCC(C1)N2CCN1C(=O)c2cccc3cc([N+](=O)[O-])cc(c23)C1=O		7300	inactive	
C[C@@H]1CN(CCN2C(=O)c3cccc4cc([N+](=O)[O-])cc(c34)C2=O)C[C@H](C)N1CCN1C(=O)c2cccc3cc([N+](=O)[O-])cc(c23)C1=O		6100	inactive	
O=C1c2cccc3cccc(c23)C(=O)N1CCCCNCCNCCCNCCNCCCCN1C(=O)c2cccc3cccc(c23)C1=O		6100		
O=C1c2cccc3cc([N+](=O)[O-])cc(c23)C(=O)N1CCCCNCCNCCCNCCNCCCCN1C(=O)c2cccc3cc([N+](=O)[O-])cc(c23)C1=O		160		Activity [7]: Active
O=C1c2cccc3cc([N+](=O)[O-])cc(c23)C(=O)N1CCN1CCN(CCN2C(=O)c3cccc4cc([N+](=O)[O-])cc(c34)C2=O)CC1		2100	inactive	
O=C1c2cccc3cc([N+](=O)[O-])cc(c23)C(=O)N1CCCNCCNCCCN1C(=O)c2cccc3cc([N+](=O)[O-])cc(c23)C1=O	inactive	501	inactive	Activity (HT-29 [8]): 40%; Activity (HT-29 [5]): Dose-dependent effect; Activity (HT-29 [6]): inactive
O=C1c2cccc3cccc(c23)C(=O)N1CCNCCCNCCN1C(=O)c2cccc3cccc(c23)C1=O [ELINAFIDE]		38		
O=C1c2cccc3cc([N+](=O)[O-])cc(c23)C(=O)N1CCNCCNCCN1C(=O)c2cccc3cc([N+](=O)[O-])cc(c23)C1=O	inactive	200	inactive	
